{
  "source": "ChEMBL document CHEMBL1143955",
  "about": "“Synthesis and exploration of novel curcumin analogues as anti-malarial agents” (Bioorg Med Chem, 2008)",
  "assay_type_in_all_cases": "functional, organism-based",
  "key": {"Plasmodium falciparum [1]": {"test_system": "Plasmodium falciparum", "test": "Antimalarial activity against chloroquine-resistant Plasmodium falciparum MP14", "summary_of_the_method": "(§1)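 Sorbitol-synchronised P. falciparum cultured in RPMI 1640 with 10% human serum, 0.225% sodium bicarbonate and 0.01 mg/mL gentamicin. Infected red cells (1–2% parasitemia, ring stage) were used at 2% hematocrit with varying inhibitor concentrations (final DMSO ≤0.05%; 0.05% DMSO as solvent control), starting at early trophozoite and dosing up to day 4. Parasitemia was read by Giemsa microscopy, and IC50 was fitted by non-linear regression of relative % parasitemia versus log concentration.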"}, "Plasmodium falciparum [2]": {"test_system": "Plasmodium falciparum", "test": "Antimalarial activity against chloroquine-sensitive Plasmodium falciparum FCK2", "summary_of_the_method": "as §1"}, "Plasmodium falciparum [3]": {"test_system": "Plasmodium falciparum", "test": "Antimalarial activity against chloroquine-sensitive Plasmodium falciparum FCK2 in red blood cells as reduced parasitemia in [3H]hypoxanthine uptake", "conditions": "in the assay text read “by microscopic examination” for “in [3H]hypoxanthine uptake”"}, "Plasmodium falciparum [4]": {"test_system": "Plasmodium falciparum", "test": "Antimalarial activity against chloroquine-resistant Plasmodium falciparum MP14 in red blood cells as reduced parasitemia in [3H]hypoxanthine uptake assay", "summary_of_the_method": "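Ring-stage synchronised parasites were used at 2–3% hematocrit and 1–2% initial parasitemia, in duplicate. Varying inhibitor concentrations (final DMSO ≤0.05%) were added in fresh medium every 24 h for 48 h. [3H]-hypoxanthine was then added for 36 h, and cells were harvested onto glass-fibre filters and read by scintillation counting. IC50 came from a non-linear regression fit of relative % parasitemia versus log concentration.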"}},
  "note": "pIC50: −log10 of the molar value. Activity calls are given as the source filed them. The rule behind the calls is not given here.",
  "data": [
    {"molecule": "COc1cc(/C=C/c2cc(/C=C/c3ccc(O)c(OC)c3)n(-c3ccccc3)n2)ccc1O", "values": [
      {"measurement": "pIC50", "setting": "Plasmodium falciparum [1]", "value": 5.04},
      {"measurement": "MIC", "setting": "Plasmodium falciparum [1]", "value": 25, "unit": "µM"},
      {"measurement": "pIC50", "setting": "Plasmodium falciparum [2]", "value": 5.07},
      {"measurement": "MIC", "setting": "Plasmodium falciparum [2]", "value": 22.4, "unit": "µM"}
    ]},
    {"molecule": "COc1cc(/C=C/C(=O)C(=Cc2ccc(O)cc2)C(=O)/C=C/c2ccc(O)c(OC)c2)ccc1O", "values": [
      {"measurement": "pIC50", "setting": "Plasmodium falciparum [1]", "value": 5.27},
      {"measurement": "MIC", "setting": "Plasmodium falciparum [1]", "value": 23.1, "unit": "µM"},
      {"measurement": "pIC50", "setting": "Plasmodium falciparum [2]", "value": 5.23},
      {"measurement": "MIC", "setting": "Plasmodium falciparum [2]", "value": 23.7, "unit": "µM"}
    ]},
    {"molecule": "COc1cc(/C=C/c2cc(/C=C/c3ccc(O)c(OC)c3)on2)ccc1O", "values": [
      {"measurement": "pIC50", "setting": "Plasmodium falciparum [1]", "value": 5.10},
      {"measurement": "MIC", "setting": "Plasmodium falciparum [1]", "value": 25.3, "unit": "µM"},
      {"measurement": "pIC50", "setting": "Plasmodium falciparum [2]", "value": 5.07},
      {"measurement": "MIC", "setting": "Plasmodium falciparum [2]", "value": 27.3, "unit": "µM"}
    ]},
    {"molecule": "COc1ccc(-n2nc(/C=C/c3ccc(O)c(OC)c3)cc2/C=C/c2ccc(O)c(OC)c2)cc1", "values": [
      {"measurement": "pIC50", "setting": "Plasmodium falciparum [1]", "value": 4.61},
      {"measurement": "MIC", "setting": "Plasmodium falciparum [1]", "value": 41.2, "unit": "µM"},
      {"measurement": "pIC50", "setting": "Plasmodium falciparum [2]", "value": 4.65},
      {"measurement": "MIC", "setting": "Plasmodium falciparum [2]", "value": 35.8, "unit": "µM"}
    ]},
    {"molecule": "COc1cc(/C=C/C(=O)C(=Cc2ccccc2)C(=O)/C=C/c2ccc(O)c(OC)c2)ccc1O", "values": [
      {"measurement": "pIC50", "setting": "Plasmodium falciparum [1]", "value": 5.39},
      {"measurement": "MIC", "setting": "Plasmodium falciparum [1]", "value": 17.2, "unit": "µM"},
      {"measurement": "pIC50", "setting": "Plasmodium falciparum [2]", "value": 5.41},
      {"measurement": "MIC", "setting": "Plasmodium falciparum [2]", "value": 16.5, "unit": "µM"}
    ]},
    {"molecule": "COc1cc(/C=C/C(=O)CC(=O)/C=C/c2ccc(O)c(OC)c2)ccc1O", "note": "[CURCUMIN]", "values": [
      {"measurement": "pIC50", "setting": "Plasmodium falciparum [1]", "value": 5.38},
      {"measurement": "MIC", "setting": "Plasmodium falciparum [1]", "value": 14.4, "unit": "µM"},
      {"measurement": "pIC50", "setting": "Plasmodium falciparum [2]", "value": 5.49},
      {"measurement": "MIC", "setting": "Plasmodium falciparum [2]", "value": 13.2, "unit": "µM"}
    ]},
    {"molecule": "COc1cc(C=C(C(=O)/C=C/c2ccc(O)c(OC)c2)C(=O)/C=C/c2ccc(O)c(OC)c2)ccc1O", "values": [
      {"measurement": "pIC50", "setting": "Plasmodium falciparum [1]", "value": 6.12},
      {"measurement": "MIC", "setting": "Plasmodium falciparum [1]", "value": 4.8, "unit": "µM"},
      {"measurement": "pIC50", "setting": "Plasmodium falciparum [2]", "value": 6.04},
      {"measurement": "MIC", "setting": "Plasmodium falciparum [2]", "value": 5.2, "unit": "µM"}
    ]},
    {"molecule": "COc1cc(/C=C/c2cc(/C=C/c3ccc(O)c(OC)c3)n(-c3cccc([N+](=O)[O-])c3)n2)ccc1O", "values": [
      {"measurement": "pIC50", "setting": "Plasmodium falciparum [1]", "value": 6.05},
      {"measurement": "MIC", "setting": "Plasmodium falciparum [1]", "value": 5.1, "unit": "µM"},
      {"measurement": "pIC50", "setting": "Plasmodium falciparum [2]", "value": 6.06},
      {"measurement": "MIC", "setting": "Plasmodium falciparum [2]", "value": 4.9, "unit": "µM"},
      {"measurement": "Activity", "setting": "Plasmodium falciparum [3]", "value": "Active"},
      {"measurement": "Activity", "setting": "Plasmodium falciparum [4]", "value": "Active"}
    ]},
    {"molecule": "COc1cc(/C=C/c2cc(/C=C/c3ccc(O)c(OC)c3)n(-c3ccc(F)cc3)n2)ccc1O", "values": [
      {"measurement": "pIC50", "setting": "Plasmodium falciparum [1]", "value": 5.68},
      {"measurement": "MIC", "setting": "Plasmodium falciparum [1]", "value": 12.9, "unit": "µM"},
      {"measurement": "pIC50", "setting": "Plasmodium falciparum [2]", "value": 5.62},
      {"measurement": "MIC", "setting": "Plasmodium falciparum [2]", "value": 14.3, "unit": "µM"}
    ]},
    {"molecule": "COc1cc(/C=C/c2cc(/C=C/c3ccc(O)c(OC)c3)n(-c3ccc(Cl)cc3Cl)n2)ccc1O", "values": [
      {"measurement": "pIC50", "setting": "Plasmodium falciparum [1]", "value": 5.32},
      {"measurement": "MIC", "setting": "Plasmodium falciparum [1]", "value": 21.4, "unit": "µM"},
      {"measurement": "pIC50", "setting": "Plasmodium falciparum [2]", "value": 5.33},
      {"measurement": "MIC", "setting": "Plasmodium falciparum [2]", "value": 21.8, "unit": "µM"}
    ]},
    {"molecule": "COc1cc(/C=C/c2cc(/C=C/c3ccc(O)c(OC)c3)[nH]n2)ccc1O", "note": "[CURCUMIN PYRAZOLE]", "values": [
      {"measurement": "pIC50", "setting": "Plasmodium falciparum [1]", "value": 6.35},
      {"measurement": "MIC", "setting": "Plasmodium falciparum [1]", "value": 3.6, "unit": "µM"},
      {"measurement": "pIC50", "setting": "Plasmodium falciparum [2]", "value": 6.32},
      {"measurement": "MIC", "setting": "Plasmodium falciparum [2]", "value": 3.9, "unit": "µM"}
    ]},
    {"molecule": "COc1ccc(/C=C/C(=O)CC(=O)/C=C/c2ccc(OC)c(OC)c2)cc1OC", "note": "[TETRAMETHOXYCURCUMIN]", "values": [
      {"measurement": "pIC50", "setting": "Plasmodium falciparum [1]", "value": 5.08},
      {"measurement": "MIC", "setting": "Plasmodium falciparum [1]", "value": 29.1, "unit": "µM"},
      {"measurement": "pIC50", "setting": "Plasmodium falciparum [2]", "value": 5.10},
      {"measurement": "MIC", "setting": "Plasmodium falciparum [2]", "value": 29.6, "unit": "µM"}
    ]},
    {"molecule": "COc1cc(/C=C/C(=O)CC(=O)/C=C/c2ccc(OC(C)=O)c(OC)c2)ccc1OC(C)=O", "values": [
      {"measurement": "pIC50", "setting": "Plasmodium falciparum [1]", "value": 5.60},
      {"measurement": "MIC", "setting": "Plasmodium falciparum [1]", "value": 15.3, "unit": "µM"},
      {"measurement": "pIC50", "setting": "Plasmodium falciparum [2]", "value": 5.63},
      {"measurement": "MIC", "setting": "Plasmodium falciparum [2]", "value": 14.9, "unit": "µM"}
    ]}
  ]
}
